Results: publication PMC4269301 (International journal of peptide research and therapeutics, 2014)
Square brackets hold non-standard residues; d marks the D form. Ends that are not written are not given here. Peptide text beside a SMILES is read from it. Nle = CCCC[C@H](N)C(=O)O

Tests used:
GRK5 [1] = target: T1, GRK5 (Homo sapiens, UniProt P34947); assay: GRK5 phosphorylation of light-activated rhodopsin; assay type: biochemical; details: for inhibition at 100 µM: read-out: % Inhibition (100 μM) of GRK5 phosphorylation of rhodopsin; for % Inhibition (100 μM) of GRK5 phosphorylation of rhodopsin: 100 μM peptide, 0.5 μM light-activated rhodopsin, 100 μM ATP, 5 min; for Inhibition of GRK5 phosphorylation of rhodopsin: peptides 10, 30 and 100 μM, four or more experiments in duplicate
T1 sequence (P34947 whole entry): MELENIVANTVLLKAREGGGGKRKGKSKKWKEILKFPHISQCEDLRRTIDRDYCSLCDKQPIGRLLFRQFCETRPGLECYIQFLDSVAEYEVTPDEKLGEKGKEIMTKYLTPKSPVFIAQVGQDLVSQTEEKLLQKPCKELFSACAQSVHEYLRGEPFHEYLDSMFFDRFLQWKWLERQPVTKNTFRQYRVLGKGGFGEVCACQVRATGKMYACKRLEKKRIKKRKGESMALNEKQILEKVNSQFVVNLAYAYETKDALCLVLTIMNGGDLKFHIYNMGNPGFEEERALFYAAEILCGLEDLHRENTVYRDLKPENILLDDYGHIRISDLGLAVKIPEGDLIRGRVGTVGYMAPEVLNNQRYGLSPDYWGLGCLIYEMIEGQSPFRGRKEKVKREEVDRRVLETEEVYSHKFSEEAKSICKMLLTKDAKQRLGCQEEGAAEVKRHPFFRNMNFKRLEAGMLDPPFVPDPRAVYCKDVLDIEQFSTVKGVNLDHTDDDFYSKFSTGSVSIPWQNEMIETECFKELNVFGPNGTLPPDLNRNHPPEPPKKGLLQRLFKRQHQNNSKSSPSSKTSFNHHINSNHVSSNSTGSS

[2] = target: Human His6-tagged GRK5 (human) (UniProt P34947)
Human His6-tagged GRK5 (human), sequence (P34947 whole entry): as above

GRK2 [3] = target: T2, GRK2 (Homo sapiens, UniProt P25098, S670A); assay: GRK2 phosphorylation of light-activated rhodopsin; assay type: biochemical; details: peptides 10, 30 and 100 μM; four or more experiments in duplicate
T2 sequence (P25098 1-689 S670A): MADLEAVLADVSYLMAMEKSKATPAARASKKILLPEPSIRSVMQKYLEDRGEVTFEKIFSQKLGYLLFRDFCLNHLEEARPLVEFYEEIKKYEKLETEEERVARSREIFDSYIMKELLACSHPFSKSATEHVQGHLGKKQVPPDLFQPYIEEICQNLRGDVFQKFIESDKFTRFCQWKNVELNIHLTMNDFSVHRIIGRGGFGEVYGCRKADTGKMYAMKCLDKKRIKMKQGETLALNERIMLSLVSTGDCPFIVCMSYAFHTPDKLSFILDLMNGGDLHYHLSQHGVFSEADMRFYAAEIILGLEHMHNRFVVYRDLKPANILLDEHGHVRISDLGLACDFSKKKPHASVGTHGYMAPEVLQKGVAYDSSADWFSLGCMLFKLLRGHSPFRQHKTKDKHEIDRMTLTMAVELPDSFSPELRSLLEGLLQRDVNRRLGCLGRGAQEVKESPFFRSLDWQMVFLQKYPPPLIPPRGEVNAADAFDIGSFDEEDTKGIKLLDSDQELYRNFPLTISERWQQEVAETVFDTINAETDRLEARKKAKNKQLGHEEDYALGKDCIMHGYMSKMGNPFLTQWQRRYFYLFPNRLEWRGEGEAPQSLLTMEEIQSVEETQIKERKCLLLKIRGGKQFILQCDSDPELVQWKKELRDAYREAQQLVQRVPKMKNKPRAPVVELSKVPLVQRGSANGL
Outline: (§1)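 Light-activated (475 nm, 30 s) rhodopsin, 0.5 μM, from urea-stripped bovine ROS. Kinase was purified GRK2 (His₆, S670A, Sf9/baculovirus, Ni-IMAC) or N-terminal His₆ full-length human GRK6, at 10–100 nM. Buffer: 20 mM Tris pH 7.5, 10 mM MgCl₂, 1 mM EDTA, 100 μM [γ³²P]ATP; peptides in DMSO (2–4 %). Ran 5 min, then SDS-PAGE and autoradiography. ≥4 experiments in duplicate, % of control.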

GRK6 = GRK6 phosphorylation of light-activated rhodopsin; assay type: biochemical, human; details: peptides 10, 30 and 100 μM; four or more experiments in duplicate
Outline: as §1

GRK7 = target: T3, GRK7 (Homo sapiens, UniProt Q8WTQ7); assay: GRK7 phosphorylation of light-activated rhodopsin; assay type: biochemical; details: for Inhibition of GRK7 phosphorylation of rhodopsin: peptides 10, 30 and 100 μM, four or more experiments in duplicate
T3 sequence (Q8WTQ7 1-553): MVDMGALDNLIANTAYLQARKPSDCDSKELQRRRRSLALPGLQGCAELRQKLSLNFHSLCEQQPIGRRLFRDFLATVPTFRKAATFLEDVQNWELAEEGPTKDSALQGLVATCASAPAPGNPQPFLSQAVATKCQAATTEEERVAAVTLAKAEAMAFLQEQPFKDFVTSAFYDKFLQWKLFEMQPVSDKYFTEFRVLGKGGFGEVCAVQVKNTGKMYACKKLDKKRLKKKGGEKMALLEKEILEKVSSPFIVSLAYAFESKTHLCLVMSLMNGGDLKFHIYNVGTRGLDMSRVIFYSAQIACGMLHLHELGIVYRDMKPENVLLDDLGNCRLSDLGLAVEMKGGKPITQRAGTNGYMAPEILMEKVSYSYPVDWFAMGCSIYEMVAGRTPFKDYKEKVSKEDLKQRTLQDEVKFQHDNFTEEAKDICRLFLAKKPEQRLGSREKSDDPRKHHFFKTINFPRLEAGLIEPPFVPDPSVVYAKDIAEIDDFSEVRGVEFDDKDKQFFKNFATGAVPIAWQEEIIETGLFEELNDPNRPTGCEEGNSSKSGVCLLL
Outline: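 Substrate is urea-stripped bovine rod outer segment rhodopsin (0.5 μM in reaction buffer; 0.5–4 μM per legend), light-activated at 475 nm for 30 s. Peptides are dissolved in DMSO (2–4% final) and quantified by A280. Results are normalised to the no-peptide control as mean ± SEM.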

GRK2 [4] = target: T2, GRK2; assay: GRK2 phosphorylation of tubulin; assay type: biochemical; details: 0.5 μM tubulin, 60 min, 30 °C
Outline: (§2)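 Bovine brain tubulin 500 nM with 100 nM GRK2 (His₆, S670A, Sf9-expressed) or human His₆-GRK5; 20 mM Tris pH 7.5, 1 mM EDTA, 10 mM MgCl₂, 5 μM DTT, 100 μM [γ³²P]ATP; 60 min, 30 °C. 12 % SDS-PAGE; ³²P-tubulin counted from excised bands or by autoradiogram densitometry. Mean ± SEM, ≥4 experiments in duplicate, % of control; one-way ANOVA.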

GRK5 [5] = target: T1, GRK5; assay: GRK5 phosphorylation of tubulin; assay type: biochemical; details: 0.5 μM tubulin, 30 °C
Outline: as §2

[6] = target: Human His6-tagged GRK5 (human) (UniProt P34947); remark: listed apart in the source
[7] = target: light-activated rhodopsin in urea-stripped bovine rod outer segments (bovine) (UniProt P02699)
light-activated rhodopsin in urea-stripped bovine rod outer segments (bovine), sequence (P02699 whole entry): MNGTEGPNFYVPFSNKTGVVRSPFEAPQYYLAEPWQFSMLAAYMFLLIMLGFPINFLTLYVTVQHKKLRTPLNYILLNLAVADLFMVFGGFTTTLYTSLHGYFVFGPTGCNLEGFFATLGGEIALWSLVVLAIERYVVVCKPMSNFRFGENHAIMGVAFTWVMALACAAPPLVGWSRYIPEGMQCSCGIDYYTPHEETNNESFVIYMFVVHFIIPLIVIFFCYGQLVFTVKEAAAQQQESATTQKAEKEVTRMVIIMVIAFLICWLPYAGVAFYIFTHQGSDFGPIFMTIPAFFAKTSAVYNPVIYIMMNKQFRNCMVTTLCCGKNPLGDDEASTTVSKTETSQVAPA

**Q.** Which IC50 (GRK5 [1]) does the source give for `CCCC[C@H](NC(=O)[C@H](CO)NC(C)=O)C(=O)N[C@@H](Cc1ccccc1)C(=O)N[C@@H](Cc1ccccc1)C(=O)N[C@@H](CC(=O)O)C(=O)N[C@@H](CCCNC(=N)N)C(=O)N[C@@H](Cc1ccccc1)C(=O)N[C@@H](CC(C)C)C(=O)N[C@@H](C)C(=O)N[C@@H](Cc1c[nH]c2ccccc12)C(=O)N[C@@H](CCCCN)C(=O)N[C@@H](Cc1c[nH]c2ccccc12)C(=O)N[C@@H](CC(C)C)C(=O)N[C@@H](CCC(=O)O)C(=O)N[C@@H](CCCNC(=N)N)C(N)=O` [Peptide Q172A] (Ac-S[Nle]FFDRFLAWKWLER-NH2) here?
**A.** The IC50 was 15.1 ± 7.3 µM.

**Q.** What about the inhibition at 100 µM (GRK5 [1]) of the same molecule?
**A.** The inhibition at 100 µM was 95%.

**Q.** What does the source list for Ac-FFDRFLQWKWLER-NH2 [Peptide T1]?
**A.** IC50 (GRK5 [1]): 23.9 ± 16 µM; inhibition at 100 µM (GRK5 [1]): 95%

**Q.** For Ac-FFDAFLQWK-NH2 [Peptide T5], which “% Inhibition (100 μM) of GRK5 phosphorylation of rhodopsin” value (GRK5 [1]) is on record?
**A.** The value was 22%.

**Q.** “Ac-S[Nle]FFDRFLQWKWAER-NH2 [Peptide L176A]” was tested. Which “% Inhibition (100 μM) of GRK5 phosphorylation of rhodopsin” value (GRK5 [1]) did it give?
**A.** The value was 74%.

**Q.** α9 (164–178) peptide of GRK5 was tested. Which GRK5 phosphorylation of light-activated rhodopsin: IC50 of inhibition [2] did it give?
**A.** Its GRK5 phosphorylation of light-activated rhodopsin: IC50 of inhibition is 15.9 µM.

**Q.** Which “Inhibition of GRK5 phosphorylation of rhodopsin” value (GRK5 [1]) does the source give for `CCCC[C@H](NC(=O)[C@H](CCC(=O)O)NC(=O)[C@H](CC(N)=O)NC(=O)[C@H](CCC(N)=O)NC(=O)[C@H](Cc1c[nH]c2ccccc12)NC(=O)[C@@H]1CCCN1C(=O)[C@@H](NC(=O)[C@H](CO)NC(=O)[C@@H](NC(C)=O)C(C)C)[C@@H](C)CC)C(=O)N[C@H](C(=O)N[C@@H](CCC(=O)O)C(N)=O)[C@@H](C)CC` [α10] (Ac-VSIPWQNE[Nle]IE-NH2) here?
**A.** The value was “inhibited”.

**Q.** And the “Inhibition of GRK2 phosphorylation of rhodopsin” value (GRK2 [3])?
**A.** Its value is “less inhibition”.

**Q.** And the “Inhibition of GRK6 phosphorylation of rhodopsin” value (GRK6)?
**A.** The value was “inhibited”.

**Q.** What about the “Inhibition of GRK7 phosphorylation of rhodopsin” value (GRK7) of the same molecule?
**A.** Its value is “inhibited”.

**Q.** And the “Effect on GRK2 phosphorylation of tubulin, basal activity” value (GRK2 [4])?
**A.** The value was “not significant”.

**Q.** And the “% inhibition of GRK5 phosphorylation of tubulin” value (GRK5 [5]; 100 μM peptide, 100 nM GRK5, 60 min)?
**A.** The value was ~ 45%.

**Q.** With MELENIVANTVLLKAR-NH2 [N-Ter] as the molecule, how does the IC50 (GRK5 [1]) read?
**A.** Its IC50 is 5 to 10 µM.

**Q.** And the “Inhibition of GRK5 phosphorylation of rhodopsin” value (GRK5 [1])?
**A.** Its value is “reasonably potent inhibitor”.

**Q.** What about the “Inhibition of GRK2 phosphorylation of rhodopsin” value (GRK2 [3]) of the same molecule?
**A.** Its value is “less potent inhibitor”.

**Q.** And the “Inhibition of GRK6 phosphorylation of rhodopsin” value (GRK6)?
**A.** Its value is “less potent inhibitor”.

**Q.** And the IC50 (GRK7)?
**A.** The IC50 was 5 to 10 µM.

**Q.** What about the “Inhibition of GRK7 phosphorylation of rhodopsin” value (GRK7) of the same molecule?
**A.** The value was “reasonably potent inhibitor”.

**Q.** And the “Effect on GRK2 phosphorylation of tubulin, basal activity” value (GRK2 [4])?
**A.** Its value is “no significant effect”.

**Q.** What about the “Effect on GRK5 phosphorylation of tubulin, basal activity” value (GRK5 [5]; 60 min) of the same molecule?
**A.** The value was “no significant effect”.

**Q.** Which GRK5 phosphorylation of tubulin: IC50 of inhibition [6] does the source give for Ac-PIGRLLFRQFC-NH2 [α3 (61–71) peptide of GRK5] here?
**A.** The GRK5 phosphorylation of tubulin: IC50 of inhibition was 30 µM.

**Q.** How did the GRK5 phosphorylation of light-activated rhodopsin: IC50 of inhibition [7] turn out when Ac-ILENLKDCGLF-NH2 [Gα transducin C-tail peptide TCT (340–350) K341L] was run?
**A.** Its GRK5 phosphorylation of light-activated rhodopsin: IC50 of inhibition is 10 µM.
